Assay results: ChEMBL document CHEMBL5126498, “Peptidomimetic nitrile warheads as SARS-CoV-2 3CL protease inhibitors” (RSC Med Chem, 2021)

Legend:
[1] = test system: SARS-CoV-2; assay: Antiviral activity against SARS-CoV-2 infected in African Green monkey Vero E6 cells assessed as reduction in viral plaques in presence of efflux inhibitor CP-100356 by plaque reduction assay; format: functional, organism-based; conditions: Severe acute respiratory syndrome coronavirus 2, Vero C1008
[2] = molecular target: T1, Cathepsin B (Homo sapiens, UniProt P07858); assay: Inhibition of human cathepsin B
[3] = molecular target: T2, Procathepsin L (Homo sapiens, UniProt P07711); assay: Inhibition of human cathepsin L at 1 uM relative to control
Target sequence in this assay (P07711 114-333 limits assumed): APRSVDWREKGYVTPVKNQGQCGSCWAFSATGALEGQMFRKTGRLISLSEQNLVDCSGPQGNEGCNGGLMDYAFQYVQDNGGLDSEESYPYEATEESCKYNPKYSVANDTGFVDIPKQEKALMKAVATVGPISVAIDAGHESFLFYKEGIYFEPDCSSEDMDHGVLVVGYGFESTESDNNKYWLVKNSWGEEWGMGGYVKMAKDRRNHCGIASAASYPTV

[4] = Cytotoxicity against African Green monkey Vero E6 cells assessed as reduction in cell viability by CellTiter-Glo assay; format: toxicity, cell-based, Vero C1008; conditions: chlorocebus sabaeus
Summary of the method: (§1)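 Vero E6 or A549 cells were seeded at 1×10^4/well and left overnight. Compounds were added at final 50 and 200 μM in 0.5% DMSO for 24 h. Read-out was CellTiter-Glo luminescence, with viability calculated relative to 0.5% DMSO-treated cells. Quadruplicate wells were run in one experiment, and CC50 was interpolated where possible.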

[5] = molecular target: T1, Cathepsin B; assay: Inhibition of human cathepsin B at 1 uM relative to control
[6] = Cytotoxicity against African Green monkey Vero E6 cells assessed as reduction in cell viability by CCK-8 assay; format: toxicity, cell-based, Vero C1008; conditions: chlorocebus sabaeus
Summary of the method: as §1, with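 “CCK-8 absorbance” for “Read-out”, “read at 450 nm, and” for “CellTiter-Glo luminescence, with”, “viability was” for “viability”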

[7] = Cytotoxicity against human A549 cells assessed as reduction in cell viability by CellTiter-Glo assay; format: toxicity, cell-based; summary of the method: as §1
[8] = test system: SARS-CoV-2; assay: Antiviral activity against SARS-CoV-2 infected in African Green monkey Vero E6 cells assessed as reduction in viral plaques by plaque reduction assay; format: functional, organism-based; conditions: Severe acute respiratory syndrome coronavirus 2, Vero C1008
[9] = Cytotoxicity against human A549 cells assessed as reduction in cell viability by CCK-8 assay; format: toxicity, cell-based
Summary of the method: as §1, with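 “CCK-8 absorbance” for “Read-out”, “read at 450 nm, and” for “CellTiter-Glo luminescence, with”, “viability was” for “viability”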

[10] = molecular target: T2, Procathepsin L; assay: Inhibition of human cathepsin L
Target sequence in this assay (P07711 whole entry): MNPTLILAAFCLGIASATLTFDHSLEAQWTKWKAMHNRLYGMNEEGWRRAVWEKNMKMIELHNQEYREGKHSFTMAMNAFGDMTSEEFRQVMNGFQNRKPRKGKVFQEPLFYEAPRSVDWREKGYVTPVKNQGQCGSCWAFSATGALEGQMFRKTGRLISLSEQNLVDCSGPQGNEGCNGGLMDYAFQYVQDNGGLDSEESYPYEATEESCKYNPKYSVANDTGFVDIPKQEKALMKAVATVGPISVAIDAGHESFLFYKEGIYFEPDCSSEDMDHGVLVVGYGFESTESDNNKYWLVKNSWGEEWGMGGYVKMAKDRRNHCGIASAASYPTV

[11] = molecular target: T3, Cathepsin S (Homo sapiens, UniProt P25774); assay: Inhibition of human cathepsin S at 1 uM relative to control
Summary of the method: (§2)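 Human cathepsin S fluorometric kit assay, with compound incubated 30 min at room temperature at final 1% DMSO. […] Enzyme-control and test slopes were obtained by linear regression, and % relative inhibition was calculated per kit.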
Target sequence in this assay (P25774 115-331 limits assumed): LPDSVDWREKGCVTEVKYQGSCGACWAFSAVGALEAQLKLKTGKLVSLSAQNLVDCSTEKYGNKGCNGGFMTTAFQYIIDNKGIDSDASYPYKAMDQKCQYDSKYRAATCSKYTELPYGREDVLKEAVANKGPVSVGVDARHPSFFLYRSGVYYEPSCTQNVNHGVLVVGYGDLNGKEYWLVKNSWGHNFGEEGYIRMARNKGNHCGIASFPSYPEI

[12] = molecular target: T3, Cathepsin S; assay: Inhibition of human cathepsin S; summary of the method: as §2
Target sequence in this assay (P25774 whole entry): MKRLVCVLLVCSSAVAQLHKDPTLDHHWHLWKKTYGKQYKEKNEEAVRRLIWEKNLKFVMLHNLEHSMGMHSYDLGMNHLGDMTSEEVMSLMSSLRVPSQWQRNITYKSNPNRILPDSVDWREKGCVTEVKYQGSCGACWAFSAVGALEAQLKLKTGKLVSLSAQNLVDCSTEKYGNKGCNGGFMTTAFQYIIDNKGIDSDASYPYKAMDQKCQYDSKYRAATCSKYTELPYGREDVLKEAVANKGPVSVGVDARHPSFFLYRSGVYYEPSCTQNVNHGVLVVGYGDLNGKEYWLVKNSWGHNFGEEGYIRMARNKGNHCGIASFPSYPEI

[13] = molecular target: Replicase polyprotein 1ab (Severe acute respiratory syndrome coronavirus 2, UniProt P0DTD1); assay: Inhibition of SARS-CoV-2 3CL protease by FRET assay
[14] = Inhibition of Enterovirus 71 3Cpro
[15] = Selectivity ratio, ratio of IC50 for inhibition of human cathepsin S to IC50 for inhibition of SARS-CoV-2 3CL protease
[16] = Selectivity ratio, ratio of IC50 for inhibition of human cathepsin B to IC50 for inhibition of SARS-CoV-2 3CL protease
[17] = Selectivity ratio, ratio of IC50 for inhibition of human cathepsin L to IC50 for inhibition of SARS-CoV-2 3CL protease
[18] = Stability of the compound in presence of glutathione by LC-MS/MS method; format: physicochemical
[19] = molecular target: Replicase polyprotein 1ab (Severe acute respiratory syndrome coronavirus 2) (UniProt P0DTD1); assay: Reversible inhibition of SARS-CoV-2 3CL protease assessed as enzyme recovery measured after 4 hrs by dialysis method relative to control; set-up: scale not given: the % may be the effect or the level left
Summary of the method: (§3)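 SARS-CoV-2 3CLpro (final 2 μM) was preincubated with 20 μM inhibitor for 30 min at room temperature. Activity was compared with apo-enzyme dialysed under identical conditions.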

[20] = molecular target: Replicase polyprotein 1ab (Severe acute respiratory syndrome coronavirus 2) (UniProt P0DTD1); assay: Reversible inhibition of SARS-CoV-2 3CL protease assessed as enzyme recovery measured after 3 days by dialysis method relative to control; set-up: scale not given: the % may be the effect or the level left; conditions: time 3.0 day; summary of the method: as §3
[21] = Glutathione reactivity at pH 7.4 assessed as compound recovery measured after 24 hrs by LC-MS/MS method; format: physicochemical; conditions: glutathione solution, read-out: Activity

## COc1cc(Cl)cc2[nH]c(C(=O)N[C@@H](CC(C)C)C(=O)N[C@H](C#N)C[C@@H]3CCCNC3=O)cc12
[1]
  EC50: 0.233 µM
[2]
  IC50: 18 µM
[3]
  inhibition: 37%
[4]
  CC50: > 200 µM
[5]
  inhibition: < 1%
[6]
  CC50: > 200 µM
[7]
  CC50: > 200 µM
[8]
  EC50: 2.2 µM
[9]
  CC50: > 200 µM
[10]
  IC50: 0.47 µM
[11]
  inhibition: 72%
[12]
  IC50: 0.4 µM

## COc1cccc2[nH]c(C(=O)N[C@@H](CC(C)C)C(=O)N[C@H](C=O)C[C@@H]3CCNC3=O)cc12
[2]
  IC50: 2 µM
[3]
  inhibition: 53%
[4]
  CC50: > 200 µM
[6]
  CC50: > 200 µM
[7]
  CC50: > 200 µM
[9]
  CC50: > 200 µM
[10]
  IC50: 0.28 µM
[12]
  IC50: 0.04 µM

## COc1cccc2[nH]c(C(=O)N[C@@H](CC(C)C)C(=O)N[C@H](C#N)C[C@@H]3CCNC3=O)cc12
[2]
  IC50: 28 µM
[3]
  inhibition: 15%
[4]
  CC50: > 200 µM
[5]
  inhibition: < 1%
[6]
  CC50: > 200 µM
[7]
  CC50: > 200 µM
[8]
  EC50: > 5 µM
[9]
  CC50: > 200 µM
[10]
  IC50: 1.45 µM
[11]
  inhibition: 78%
[12]
  IC50: 0.7 µM

## CC(C)C[C@H](NC(=O)[C@@H](NC(=O)[C@H](C)NC(=O)OCc1ccccc1)C(C)C)C(=O)N[C@H](C#N)CCC(N)=O
[13]
  IC50: 4.6 µM

## CC(C)C[C@H](NC(=O)c1cc2c(OC(F)(F)F)cccc2[nH]1)C(=O)N[C@H](C#N)C[C@@H]1CCCNC1=O
[1]
  EC50: 0.35 µM
[3]
  inhibition: 8%
[4]
  CC50: > 100 µM
[5]
  inhibition: < 1%
[13]
  IC50: 0.0137 µM
[6]
  CC50: > 100 µM
[7]
  CC50: 90 µM
[8]
  EC50: 2.6 µM
[9]
  CC50: 90 µM
[11]
  inhibition: 67%

## CC(C)C[C@H](NC(=O)c1cc2c3c(ccc2[nH]1)CCO3)C(=O)N[C@H](C#N)C[C@@H]1CCCNC1=O
[3]
  inhibition: 10%
[4]
  CC50: > 200 µM
[5]
  inhibition: < 1%
[6]
  CC50: > 200 µM
[7]
  CC50: > 200 µM
[8]
  EC50: > 10 µM
[9]
  CC50: > 200 µM
[11]
  inhibition: 67%

## Cc1cc(C(=O)N[C@@H](Cc2ccc(F)cc2)C(=O)N[C@H](C#N)C[C@@H]2CCCNC2=O)no1
[14]
  IC50: 14.7 µM

## CCOc1cccc2[nH]c(C(=O)N[C@@H](CC(C)C)C(=O)N[C@H](C#N)C[C@@H]3CCCNC3=O)cc12
[1]
  EC50: 0.12 µM
[3]
  inhibition: < 1%
[4]
  CC50: > 200 µM
[5]
  inhibition: < 1%
[6]
  CC50: > 200 µM
[7]
  CC50: > 200 µM
[8]
  EC50: 4.8 µM
[9]
  CC50: > 200 µM
[11]
  inhibition: 74%

## COc1cc(Cl)cc2[nH]c(C(=O)N[C@@H](CC(C)(C)C)C(=O)N[C@H](C#N)C[C@@H]3CCCNC3=O)cc12
[1]
  EC50: 0.21 µM
[3]
  inhibition: 18%
[4]
  CC50: > 200 µM
[5]
  inhibition: < 1%
[6]
  CC50: > 200 µM
[7]
  CC50: > 200 µM
[8]
  EC50: 1.5 µM
[9]
  CC50: > 200 µM
[11]
  inhibition: 64%

## COc1cccc2[nH]c(C(=O)N[C@@H](CC(C)C)C(=O)N[C@@H](C[C@@H]3CCCNC3=O)C(=O)CO)cc12
[4]
  CC50: > 200 µM
[6]
  CC50: > 200 µM
[7]
  CC50: > 200 µM
[9]
  CC50: > 200 µM

## COc1cccc2[nH]c(C(=O)N[C@@H](CC(C)C)C(=O)N[C@H](C#N)C[C@@H]3CCCNC3=O)cc12
[1]
  EC50: 0.23 µM
[15]
  Ratio IC50: 189
[16]
  Ratio IC50: 2420
[2]
  IC50: 32 µM
[3]
  inhibition: 22%
[17]
  Ratio IC50: 48
[4]
  CC50: > 200 µM
[5]
  inhibition: < 1%
[6]
  CC50: > 200 µM
[7]
  CC50: > 200 µM
[18]
  Stability: Stable
[19]
  Activity: 10%
[20]
  Activity: 45%
[21]
  remaining at 24 h: ≥ 90%
[8]
  EC50: 2.7 µM
[9]
  CC50: > 200 µM
[10]
  IC50: 0.64 µM
[11]
  inhibition: 73%
[12]
  IC50: 2.5 µM

## CC(C)C[C@H](NC(=O)OCc1ccccc1)C(=O)N[C@@H](C[C@@H]1CCNC1=O)C(O)S(=O)(=O)O (some centres not stated)
[2]
  IC50: 1.4 µM
[3]
  inhibition: 100%
[4]
  CC50: > 200 µM
[5]
  inhibition: 53%
[6]
  CC50: > 200 µM
[7]
  CC50: > 200 µM
[9]
  CC50: > 200 µM
[10]
  IC50: 0.00025 µM
[11]
  inhibition: 99%
[12]
  IC50: 0.023 µM
